Measurements taken from ChEMBL document CHEMBL4325933, “Potent, Selective, and Cell-Penetrating Inhibitors of Kallikrein-Related Peptidase 4 Based on the Cyclic Peptide MCoTI-II” (ACS Med Chem Lett, 2018).
Positions of bridges follow the written chain, without caps; N, C: chain ends. Residues, ends and D or L forms follow the SMILES beside them.

Assays:
Kallikrein-5 = target: T1, Kallikrein-5 (Homo sapiens, UniProt Q9Y337); experiment: Inhibition of KLK5 (unknown origin) expressed in Pichia pastoris strain X-33 using Ac-YRSR-pNA as substrate preincubated for 30 mins followed by substrate addition and measured for 7 mins by spectrophotometric method
T1 sequence (Q9Y337 whole entry): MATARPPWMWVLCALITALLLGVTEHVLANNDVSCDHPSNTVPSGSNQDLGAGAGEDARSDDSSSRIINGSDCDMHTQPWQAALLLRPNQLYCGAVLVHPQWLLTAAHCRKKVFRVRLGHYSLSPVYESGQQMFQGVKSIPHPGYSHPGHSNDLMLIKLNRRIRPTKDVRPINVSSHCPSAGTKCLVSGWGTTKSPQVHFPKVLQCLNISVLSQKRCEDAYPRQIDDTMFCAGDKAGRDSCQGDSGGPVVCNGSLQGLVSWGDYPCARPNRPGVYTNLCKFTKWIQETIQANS

[1] = Stability in human serum at 200 uM up to 24 hrs by RP-HPLC analysis; format: ADME, cell-free
Procedure, shortened: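 Peptides incubated in human serum for up to 24 h. At each time point, the area of the peptide peak on analytical HPLC is expressed as a percentage of the peptide peak in PBS at 0 h. Three independent experiments, SD.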

Kallikrein-4 = Kallikrein-4 (Homo sapiens, UniProt Q9Y5K2); experiment: Inhibition of KLK4 (unknown origin) expressed in sf9 cells using Ac-FVQR-pNA as substrate preincubated for 30 mins followed by substrate addition and measured for 7 mins by spectrophotometric method
Plasminogen = Plasminogen (Homo sapiens, UniProt P00747); experiment: Inhibition of plasmin (unknown origin) using Ac-RM(O2)YR-pNA as substrate preincubated for 30 mins followed by substrate addition and measured for 7 mins by spectrophotometric method
Kallikrein-7 = Kallikrein-7 (Homo sapiens, UniProt P49862); experiment: Inhibition of KLK7 (unknown origin) expressed in Pichia pastoris strain X-33 using KHLY-pNA as substrate preincubated for 30 mins followed by substrate addition and measured for 7 mins by spectrophotometric method
Kallikrein-14 = target: T2, Kallikrein-14 (Homo sapiens, UniProt Q9P0G3); experiment: Inhibition of KLK14 (unknown origin) expressed in sf9 cells using Ac-YANR-pNA as substrate preincubated for 30 mins followed by substrate addition and measured for 7 mins by spectrophotometric method
T2 sequence (Q9P0G3 whole entry): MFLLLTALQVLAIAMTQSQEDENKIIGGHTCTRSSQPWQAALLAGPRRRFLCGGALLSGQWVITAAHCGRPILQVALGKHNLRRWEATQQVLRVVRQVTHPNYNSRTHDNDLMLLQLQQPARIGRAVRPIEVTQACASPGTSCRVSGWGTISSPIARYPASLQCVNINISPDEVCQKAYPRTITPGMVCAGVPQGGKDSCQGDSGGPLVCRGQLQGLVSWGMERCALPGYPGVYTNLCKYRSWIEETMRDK

Coagulation factor X = Coagulation factor X (Homo sapiens, UniProt P00742); experiment: Inhibition of factor 10a (unknown origin) using Ac-QRSR-pNA as substrate preincubated for 30 mins followed by substrate addition and measured for 7 mins by spectrophotometric method
Prothrombin = Prothrombin (Homo sapiens, UniProt P00734); experiment: Inhibition of thrombin (unknown origin) using Bz-FVR-pNA as substrate preincubated for 30 mins followed by substrate addition and measured for 7 mins by spectrophotometric method
Plasma kallikrein = Plasma kallikrein (Homo sapiens, UniProt P03952); experiment: Inhibition of plasma kallikrein (unknown origin) using Ac-NLTR-pNA as substrate preincubated for 30 mins followed by substrate addition and measured for 7 mins by spectrophotometric method
Trypsin = Trypsin (Homo sapiens, UniProt P07477+P07478+P35030); experiment: Inhibition of trypsin (unknown origin) using Bz-FVR-pNA as substrate preincubated for 30 mins followed by substrate addition and measured for 7 mins by spectrophotometric method; format: protein assay
Coagulation factor XII = target: T3, Coagulation factor XII (Homo sapiens, UniProt P00748); experiment: Inhibition of factor 12a (unknown origin) using Ac-QRFR-pNA as substrate preincubated for 30 mins followed by substrate addition and measured for 7 mins by spectrophotometric method
T3 sequence (P00748 whole entry): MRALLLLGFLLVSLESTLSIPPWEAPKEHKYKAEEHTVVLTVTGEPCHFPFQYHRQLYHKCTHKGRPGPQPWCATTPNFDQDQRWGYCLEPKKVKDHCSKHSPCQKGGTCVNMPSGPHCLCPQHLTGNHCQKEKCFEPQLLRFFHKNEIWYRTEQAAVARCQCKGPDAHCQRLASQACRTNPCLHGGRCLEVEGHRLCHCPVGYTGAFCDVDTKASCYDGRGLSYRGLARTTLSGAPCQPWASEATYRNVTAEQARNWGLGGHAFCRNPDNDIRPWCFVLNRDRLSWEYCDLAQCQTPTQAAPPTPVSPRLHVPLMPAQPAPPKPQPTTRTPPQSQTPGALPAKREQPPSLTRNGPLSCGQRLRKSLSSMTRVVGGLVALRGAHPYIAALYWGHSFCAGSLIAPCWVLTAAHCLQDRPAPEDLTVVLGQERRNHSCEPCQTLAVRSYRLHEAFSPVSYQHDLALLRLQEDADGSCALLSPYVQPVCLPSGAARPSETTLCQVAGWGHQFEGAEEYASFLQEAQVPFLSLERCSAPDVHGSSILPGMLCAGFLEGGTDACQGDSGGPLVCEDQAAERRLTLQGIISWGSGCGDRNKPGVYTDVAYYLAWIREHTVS

Homo sapiens [2] = species: Homo sapiens; experiment: Selectivity ratio of Ki for KLK5 (unknown origin) expressed in Pichia pastoris strain X-33 to Ki for KLK4 (unknown origin) expressed in sf9 cells
Homo sapiens [3] = species: Homo sapiens; experiment: Selectivity ratio of Ki for KLK7 (unknown origin) expressed in Pichia pastoris strain X-33 to Ki for KLK4 (unknown origin) expressed in sf9 cells
Homo sapiens [4] = species: Homo sapiens; experiment: Selectivity ratio of Ki for KLK14 (unknown origin) expressed in sf9 cells to Ki for KLK4 (unknown origin) expressed in sf9 cells
Homo sapiens [5] = species: Homo sapiens; experiment: Selectivity ratio of Ki for plasmin (unknown origin) to Ki for KLK4 (unknown origin) expressed in sf9 cells
Homo sapiens [6] = species: Homo sapiens; experiment: Selectivity ratio of Ki for factor 12a (unknown origin) to Ki for KLK4 (unknown origin) expressed in sf9 cells
Homo sapiens [7] = species: Homo sapiens; experiment: Selectivity ratio of Ki for thrombin (unknown origin) to Ki for KLK4 (unknown origin) expressed in sf9 cells
Homo sapiens [8] = species: Homo sapiens; experiment: Selectivity ratio of Ki for plasma kallikrein (unknown origin) to Ki for KLK4 (unknown origin) expressed in sf9 cells
Homo sapiens [9] = species: Homo sapiens; experiment: Selectivity ratio of Ki for factor 10a (unknown origin) to Ki for KLK4 (unknown origin) expressed in sf9 cells
[10] = Drug uptake in human HeLa cells at 4 uM using Alexa Fluor 488 conjugated test compound after 1 hr by trypan blue dye based flow cytometry relative to HIV-Tat; format: ADME, cell-based
Procedure, shortened: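 HeLa cells given Alexa Fluor 488-conjugated peptides (4 μM). Mean fluorescence measured by flow cytometry before and after trypan blue quenching of extracellular signal. Values normalized to the HIV-TAT positive control (post-trypan blue). Three independent experiments, SD; one-way ANOVA with Tukey's post hoc test.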

HeLa = experiment: Cytotoxicity against human HeLa cells up to 64 uM after 2 hrs by resazurin dye based assay; format: cell-based
Procedure, shortened: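 HeLa cells exposed to peptides for 2 h, concentrations up to 64 μM. Resazurin then added for 18 h at 37 °C. Resorufin absorbance read at 540 and 620 nm, and viability % expressed as the A620/A540 ratio. Three independent experiments, standard deviation.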

Chain of Kallikrein-4 (Q9Y5K2 whole entry): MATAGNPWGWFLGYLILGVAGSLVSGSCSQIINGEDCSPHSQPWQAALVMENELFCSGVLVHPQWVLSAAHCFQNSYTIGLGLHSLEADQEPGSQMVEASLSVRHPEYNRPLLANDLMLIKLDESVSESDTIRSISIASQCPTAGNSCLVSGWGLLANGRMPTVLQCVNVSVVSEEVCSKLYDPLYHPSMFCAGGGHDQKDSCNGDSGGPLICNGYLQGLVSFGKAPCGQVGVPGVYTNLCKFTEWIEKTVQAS
Chain of Coagulation factor X (P00742 41-179 limits assumed): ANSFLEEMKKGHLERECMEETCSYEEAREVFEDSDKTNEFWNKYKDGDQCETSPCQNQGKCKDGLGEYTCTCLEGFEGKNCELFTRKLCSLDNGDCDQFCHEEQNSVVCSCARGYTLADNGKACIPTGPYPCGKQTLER
Chain of Coagulation factor X (P00742 235-488 limits assumed): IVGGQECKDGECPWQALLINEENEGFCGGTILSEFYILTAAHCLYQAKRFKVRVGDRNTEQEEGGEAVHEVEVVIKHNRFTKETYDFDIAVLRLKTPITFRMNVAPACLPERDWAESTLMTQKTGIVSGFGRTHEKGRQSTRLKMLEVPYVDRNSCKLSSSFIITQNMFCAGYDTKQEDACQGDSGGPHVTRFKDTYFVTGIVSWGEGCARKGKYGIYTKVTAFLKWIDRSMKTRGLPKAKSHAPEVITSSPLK
Chain of Kallikrein-7 (P49862 whole entry): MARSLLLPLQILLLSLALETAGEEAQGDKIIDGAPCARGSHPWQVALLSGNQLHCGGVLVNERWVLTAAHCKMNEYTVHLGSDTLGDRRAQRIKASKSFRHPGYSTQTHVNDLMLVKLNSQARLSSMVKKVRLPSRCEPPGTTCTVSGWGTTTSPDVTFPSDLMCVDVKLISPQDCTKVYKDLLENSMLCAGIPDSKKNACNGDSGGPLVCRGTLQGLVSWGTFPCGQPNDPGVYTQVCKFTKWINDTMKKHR
Chain of Plasminogen (P00747 97-580 limits assumed): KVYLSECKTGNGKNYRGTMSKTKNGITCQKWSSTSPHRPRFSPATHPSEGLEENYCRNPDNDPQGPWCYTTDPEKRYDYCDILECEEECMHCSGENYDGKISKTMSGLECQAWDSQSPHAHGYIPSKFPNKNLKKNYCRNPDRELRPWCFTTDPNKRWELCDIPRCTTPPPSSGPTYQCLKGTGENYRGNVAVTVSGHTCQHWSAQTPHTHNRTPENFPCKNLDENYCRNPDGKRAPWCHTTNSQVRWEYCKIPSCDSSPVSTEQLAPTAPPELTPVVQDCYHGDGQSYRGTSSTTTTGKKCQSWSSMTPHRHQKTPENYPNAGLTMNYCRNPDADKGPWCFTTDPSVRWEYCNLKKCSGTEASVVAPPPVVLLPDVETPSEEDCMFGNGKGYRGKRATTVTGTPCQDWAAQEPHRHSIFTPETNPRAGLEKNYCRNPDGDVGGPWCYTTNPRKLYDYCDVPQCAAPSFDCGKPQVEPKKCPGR
Chain of Plasminogen (P00747 581-810 limits assumed): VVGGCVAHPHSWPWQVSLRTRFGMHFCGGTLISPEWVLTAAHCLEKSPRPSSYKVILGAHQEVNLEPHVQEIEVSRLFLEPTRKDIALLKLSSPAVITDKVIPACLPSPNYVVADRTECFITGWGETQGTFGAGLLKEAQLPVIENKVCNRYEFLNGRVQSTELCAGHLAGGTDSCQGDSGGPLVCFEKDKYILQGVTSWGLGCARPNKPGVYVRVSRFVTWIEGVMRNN
Chain of Plasma kallikrein (P03952 20-390 limits assumed): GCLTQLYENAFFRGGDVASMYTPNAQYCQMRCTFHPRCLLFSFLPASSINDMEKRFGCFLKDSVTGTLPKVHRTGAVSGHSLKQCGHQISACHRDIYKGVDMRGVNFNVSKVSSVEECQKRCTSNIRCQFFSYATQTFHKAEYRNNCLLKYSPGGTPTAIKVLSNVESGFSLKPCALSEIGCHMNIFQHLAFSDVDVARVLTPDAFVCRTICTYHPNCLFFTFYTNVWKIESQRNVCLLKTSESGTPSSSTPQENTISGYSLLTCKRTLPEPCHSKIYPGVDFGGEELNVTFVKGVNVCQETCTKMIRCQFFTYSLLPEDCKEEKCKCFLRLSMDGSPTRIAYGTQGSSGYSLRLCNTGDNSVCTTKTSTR
Chain of Plasma kallikrein (P03952 391-638 limits assumed): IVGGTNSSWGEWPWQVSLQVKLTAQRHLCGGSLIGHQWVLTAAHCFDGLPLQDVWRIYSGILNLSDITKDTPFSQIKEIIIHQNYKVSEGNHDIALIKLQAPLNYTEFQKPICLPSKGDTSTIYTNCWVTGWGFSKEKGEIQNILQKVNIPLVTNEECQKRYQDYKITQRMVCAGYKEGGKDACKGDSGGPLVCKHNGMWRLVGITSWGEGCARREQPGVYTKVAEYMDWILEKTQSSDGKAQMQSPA

## CC[C@H](C)[C@@H]1NC(=O)[C@@H]2CSSC[C@@H]3NC(=O)[C@H](Cc4ccccc4)NC(=O)CNC(=O)CNC(=O)[C@H](CC(=O)O)NC(=O)[C@H](CO)NC(=O)CNC(=O)[C@H](CO)NC(=O)CNC(=O)[C@@H]4CSSC[C@H](NC(=O)[C@H](CC(=O)O)NC(=O)[C@H](CO)NC(=O)[C@H](CC(=O)O)NC(=O)[C@H](CCCNC(=N)N)NC(=O)[C@H](CCCNC(=N)N)NC(=O)[C@H](CSSC[C@H](NC1=O)C(=O)N[C@@H](CCCNC(=N)N)C(=O)NCC(=O)N[C@@H](CC(N)=O)C(=O)NCC(=O)N[C@@H](Cc1ccc(O)cc1)C(=O)N4)NC(=O)[C@H](CCCCN)NC(=O)[C@H](CCCCN)NC(=O)[C@H](CC(C)C)NC(=O)[C@H]([C@@H](C)CC)NC(=O)[C@H](CCCNC(=N)N)NC(=O)[C@H](CCC(N)=O)NC3=O)C(=O)N1CCC[C@H]1C(=O)NCC(=O)N[C@@H](C)C(=O)N2 (cyclo(ACICRGNGYCGSGSDGGFCQRILKKCRRDSDCPG); disulfide 2-19, 4-26, 10-32)
Kallikrein-5
  Ki: > 10 µM
[1]
  Stability: Stable
Kallikrein-4
  Ki: 0.0001 µM
Plasminogen
  Ki: > 10 µM
Kallikrein-7
  Ki: > 10 µM
Kallikrein-14
  Ki: > 10 µM
Coagulation factor X
  Ki: 0.5 µM
Prothrombin
  Ki: > 10 µM
Plasma kallikrein
  Ki: > 10 µM
Trypsin
  Ki: 0.031 µM
Coagulation factor XII
  Ki: > 10 µM
Homo sapiens [2]
  Ratio Ki: > 100000
Homo sapiens [3]
  Ratio Ki: > 100000
Homo sapiens [4]
  Ratio Ki: > 100000
Homo sapiens [5]
  Ratio Ki: > 100000
Homo sapiens [6]
  Ratio Ki: > 100000
Homo sapiens [7]
  Ratio Ki: > 100000
Homo sapiens [8]
  Ratio Ki: > 100000
Homo sapiens [9]
  Ratio Ki: 5000
[10]
  Drug uptake: 23%
HeLa
  Activity: Non-Toxic
